Screens deposited in PubChem by Broad Institute.
A selection: hits, their analogues and other compounds. The true share with any hit is near 1.5%.
RAD52 anneal inh – blocks human RAD52 DNA annealing | P43351 | recombinant RAD52 DNA annealing, FRET fluorescence | inhibition, % at 18.7 µM | 360,000 compounds, 0.46% hits | AID 651710;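 active = every replicate showing at least 50% inhibition; inconclusive = mean inhibition at least 50% but not in every replicate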
Target sequence (P43351 whole entry, looked up): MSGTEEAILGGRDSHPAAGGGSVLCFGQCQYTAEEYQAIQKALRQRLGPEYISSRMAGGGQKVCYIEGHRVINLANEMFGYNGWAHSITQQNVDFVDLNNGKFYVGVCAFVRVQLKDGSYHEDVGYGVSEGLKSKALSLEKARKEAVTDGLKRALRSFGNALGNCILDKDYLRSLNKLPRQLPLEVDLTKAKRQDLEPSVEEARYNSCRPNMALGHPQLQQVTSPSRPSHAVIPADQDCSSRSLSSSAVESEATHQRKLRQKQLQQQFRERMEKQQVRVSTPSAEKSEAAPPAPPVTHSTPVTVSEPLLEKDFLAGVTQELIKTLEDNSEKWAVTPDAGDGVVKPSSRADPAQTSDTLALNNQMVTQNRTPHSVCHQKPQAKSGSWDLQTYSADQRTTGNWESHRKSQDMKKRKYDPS
dFosB act – activators of mouse delta FosB homodimer. activation, % at 25 µM. AID 493131. 340,000 compounds, 0.99% hits. purified delta FosB, TAMRA-CDK5 oligo fluorescence polarization; percent of positive-control signal above neutral wells. P13346;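 active = mean activation above about 17%, with every replicate also reaching it, limit read from the data, passing the limit was not always enough; inconclusive = only one of the two conditions met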
S100A4 inh HTS – S100A4-myosin IIA interaction inhibition; P26447; S100A4/TAMRA-MyoIIA peptide fluorescence polarization; inhibition, % at 10.7 µM; 360,000 compounds, 0.14% hits;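 active = mean inhibition of at least 70% across replicates, with every replicate also reaching that level; inconclusive = mean inhibition reaches 70% but some replicates fall short; inactive = mean inhibition below 70%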
Target sequence (P26447 whole entry, looked up): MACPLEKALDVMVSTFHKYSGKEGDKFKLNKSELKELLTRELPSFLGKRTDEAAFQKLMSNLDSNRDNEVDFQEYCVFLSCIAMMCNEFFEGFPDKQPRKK
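Material: S100A4 monomer protein | Medium: HEPES pH 7.2 with CaCl2, KCl, NaCl, DTT, Triton | Reagent: Labelled myosin peptide probe, 5 nM | Doses: One dose per compound | Times: 5 min incubation before reading | Benchmarks: Neutral control DMSO, positive control TFP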
MLL AF4-AF9 inh – MLL-AF4/AF9 protein interaction inhibition | AlphaScreen, biotin-AF4 peptide binding to FLAG-AF9 | AID 651704 | 350,000 compounds, 0.47% hits | inhibition, % at 10 µM | P42568;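 active = every replicate reaching a set inhibition limit, whatever the replicate mean, cut at about 25% in these data; inconclusive = mean inhibition reaches that limit but some replicates miss it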;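 note: 0% = plate neutral control median and 100% = total signal loss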
RAD54 inh – inhibitors of human RAD54 branch migration | RAD54 Holliday junction branch migration, FAM/BHQ fluorescence | inhibition, % at 10.4 µM | 360,000 compounds, 0.14% hits | AID 602329;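 active = mean normalized replicate activity at least 40 and at least half of replicates scoring 40 or more; inconclusive = only one of the two criteria met; inactive = mean below 40 and under half of replicates reaching 40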;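 note: 0% = median of neutral control wells and 100% = median of positive control wells; inhibitors cause a drop in the FAM fluorescence signal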
Rad54 DNA ctr – counter-screen for Rad54 inhibitors: DNA binding compounds; shares compounds with RAD54 inh; Acridine orange-DNA displacement, fluorescence polarization, 20 min; AC50, µM (top dose mostly 35 µM), inactives show at the highest dose activity change, negative = DNA binding; 460 compounds, 8% hits; AID 651673;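 active = signal drop giving an AC50 within twice the top valid tested concentration of each sample, actives reach about 35 µM in these data; inactive = activity opposite to expected, plus the rest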;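 note: polarization loss reports compound binding to salmon sperm DNA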
RAD52 DNA ctr – DNA binding artifact in RAD52 counter-screen; shares compounds with RAD52 anneal inh; Salmon sperm DNA/acridine orange FP displacement; AC50, µM; 1,000 compounds, 8% hits; AID 652128;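 active = fitted half-maximal concentration for signal loss at or below twice the highest dose tested, in every separate run, actives reach about 64 µM in these data; inconclusive = runs disagree, or flat partial signal loss, or poor fit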
* = called active by the depositor; i = inactive; ? = inconclusive; . = not tested or not shown.

SMILES	RAD52 anneal inh	dFosB act	S100A4 inh HTS	MLL AF4-AF9 inh	RAD54 inh	Rad54 DNA ctr	RAD52 DNA ctr
COc1ccc(-c2cc3nc(NCCCN(C)C)n(C)c(=O)c3s2)cc1OC	84*	.	1	5	69*	-6%	i
COc1cccc2sc3cc(NCCCN4CCOCC4)ccc3c(=O)c12	62*	?	-3	.	78*	3%	i
CN(C)CCCNc1nc2cc(-c3cccc(Cl)c3)sc2c(=O)n1C	89*	.	-6	7	50*	-7%	i
C[C@H](CO)N1C[C@H](C)[C@H](CN(C)Cc2ccc(-c3ccccc3)cc2)Oc2ncc(C#CCN(C)C)cc2C1=O	-6	.	-8	18	-7	.	.
COc1cccc(-c2cnc3c(NC(C)=O)cc(-c4cccc(C(=O)NCCN(C)C)c4)cn23)c1	100*	.	-4	?	78*	0%	i
CCN1CCN(c2cc(C)c3cc(NC(=S)N4CC(C)CC(C)C4)ccc3n2)CC1 (stereo unspecified)	52*	-12	2	7	?	-9%	i
Cc1ccc2nc(C)c3c(c2c1)N(c1ccc(F)cc1)CC3	41	-6	3	.	?	-14%	.
CN(C)CC(=O)N1[C@H](CO)[C@@H](c2ccc(-c3ccc(C(=O)N(C)C)cc3)cc2)[C@@H]1C#N	-14	.	-5	-4	-12	.	.
Cc1ccsc1-c1cc2nc(NCCCN(C)C)n(C)c(=O)c2s1	58*	.	-7	12	?	3%	i
CCOC(=O)c1c(NC(=O)c2ccc(S(=O)(=O)N3CCOCC3)cc2)sc2c1CCN(C)C2	59*	-13	-5	14	89*	-7%	i
CCN(CC)CCN1CCN(c2cncc(-c3cccc(N)c3)n2)CC1	99*	.	1	23	73*	-11%	i
CCCN1[C@@H]2c3ccc(-c4cccc(C(=O)N(C)C)c4)c(=O)n3C[C@@H]2[C@@H](CO)[C@@H]1C(=O)OC	-2	.	4	-2	.	.	.
Cc1ccc(-c2ccc(SCC(=O)Nc3ccc4c(c3)OCCO4)nn2)cc1	.	5	.	.	-4	.	.
Nc1cc2ccncc2c2ccccc12	60*	23*	-7	-1	70*	-14%	i
O=c1c2ccccc2oc2ccc(NCCCN3CCOCC3)cc12	-4	8	4	10	?	18%	.
CCOC(=O)c1c(C)n(C)c2ccc(OCC(O)CN3CCN(C)CC3)cc12 (stereo unspecified)	1	3	6	7	?	-14%	.
CC(CCCN1CCCC1)Nc1ccnc2cc(Cl)ccc12 (stereo unspecified)	51*	42*	-1	14	55*	-15%	.
O=C(C[C@@H]1CC[C@@H]2[C@H](COC[C@H](O)CN2Cc2cc(F)cc(F)c2)O1)NCc1cccc(F)c1	2	.	10	-2	-9	.	.
COC(=O)c1c(NC(=O)c2ccc([N+](=O)[O-])o2)sc2c1CCN(C(C)C)C2	-12	9	0	-7	68*	9%	.
CCc1nc(Nc2ccncc2)c2oc3ccccc3c2n1	.	-51	.	.	66*	-19%	.
CCSc1nc2c(c(=O)[nH]1)C(c1cccnc1)C(C(=O)OC)=C(C)N2 (stereo unspecified)	.	-5	.	.	-3	.	.
O=C(NCc1ccc(F)cc1)[C@@H]1[C@@H](CO)[C@@H]2Cn3c(cccc3=O)[C@H]1N2C(=O)c1cnccn1	-2	.	-14	-1	11	.	.
CCCNC(=O)N(C)C[C@H]1Oc2cc(-c3cncnc3)ccc2S(=O)(=O)N([C@@H](C)CO)C[C@H]1C	-5	.	5	-1	-2	.	.
O=C1C(Cl)=C(N2CCOCC2)C(=O)N1c1ccc(Br)cc1	-65	-13	-7	1	1	.	.
CN1CCN(c2nc(-c3cccc([N+](=O)[O-])c3)nc3ccccc23)CC1	14	14	-8	16	75*	-22%	i
SMILES	RAD52 anneal inh	dFosB act	S100A4 inh HTS	MLL AF4-AF9 inh	RAD54 inh	Rad54 DNA ctr	RAD52 DNA ctr
CCN1CCN(C(=S)Nc2ccc3nc(N4CCN(C)CC4)cc(C)c3c2)CC1	89*	2	6	4	56*	0%	i
C=CCN1C(=O)[C@@]2(O[C@@H](CCO)[C@H]([Si](C)(C)c3ccc(OC)cc3)[C@H]2C)c2ccccc21	12	.	0	2	.	.	.
OCCN1CCN(CC/C=C2/c3ccccc3CSc3ccccc32)CC1	18	.	3	12	-6	.	.
Cn1c2ccccc2c(=O)c2cc(NCCCN3CCOCC3)ccc21	70*	2	-3	-26	116*	2%	i
O=C(Nc1ccc(Cc2ccncc2)cc1)c1cccc([N+](=O)[O-])c1	4	5	2	-1	7	.	.
O=C(C[C@H]1C[C@H]2c3cc(NS(=O)(=O)c4ccc(F)cc4)ccc3O[C@H]2[C@H](CO)O1)NCCc1ccccc1	5	.	6	1	3	.	.
CCCCN(C)CCNC(=O)c1cc2cc3ccc(OC)cc3nc2o1	7	-41	0	1	53*	-20%	.
N=c1c(C(=O)NCCN2CCOCC2)cc2c(=O)n3ccccc3nc2n1CCc1ccccc1	57*	-5	13	-1	63*	-9%	i
CN(C)CCCN(C(=O)c1ccco1)c1nc(-c2ccc(Cl)cc2)cs1	52*	-1	-2	26*	53*	-16%	i
CN1CCC[C@H]1CCNc1ccc2c(=O)c3ccccc3n(C)c2c1	50*	8	-1	-9	90*	-10%	i
Cc1cccn2c(=O)c3cc(C(=O)NCCN4CCOCC4)c(=N)n(CCN4CCOCC4)c3nc12	69*	6	-6	5	51*	3%	i
Cc1cccn2c(=O)c3cc(C(=O)NC4CCCC4)c(=N)n(CCCN4CCOCC4)c3nc12	68*	-6	-6	-12	77*	5%	i
COCC#Cc1cnc2c(c1)C(=O)N([C@@H](C)CO)C[C@@H](C)[C@H](CN(C)C(=O)c1cccc(F)c1)O2	-6	.	11	-3	-1	.	.
CC(=O)Nc1cc(-c2cccc(C(=O)NCCN(C)C)c2)cn2c(-c3ccc(C(C)=O)cc3)cnc12	71*	.	-2	5	101*	-18%	i
CCOc1ccc(CCNC(=O)C2CCN(c3nnc(-n4cccc4)s3)CC2)cc1	-11	-3	6	4	-1	.	.
Cc1ccc(S(=O)(=O)N[C@H]2C=C[C@@H](CC(=O)N3CCc4ccccc4C3)O[C@@H]2CO)cc1	-8	.	4	-2	-1	.	.
CCCC(c1nnnn1Cc1ccc(OC)cc1)N1CCN(c2ccccc2)CC1 (stereo unspecified)	.	-2	.	.	?	-10%	.
